Source: PubChem
An excerpt weighted towards active compounds, which were near 2.5% of everything screened.
NadD inh: inhibitors of Staphylococcus aureus NadD; purified NadD enzyme, colorimetric absorbance read-out; inhibition, % at 20 µM; actives 0.78% (n = 360,000); in the data active means inhibition above about 26%
Beta2AR agonist: activates human beta-2 adrenergic receptor causing internalization. P07550. Am2.2-beta2AR cells, FAP receptor internalization, flow cytometry. response, % (test concentration not listed). actives 0.43% (n = 340,000);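 active means response above a set limit, near 3 SD of response in nonfluorescent compounds, cut at about 42% in these data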
SENP1 FRET inh: SENP1 (human) catalytic domain inhibition; recombinant SENP1 catalytic domain, CyPet-SUMO1-YPet FRET cleavage; inhibition, % at 10 µM; actives 0.21% (n = 360,000);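 active means inhibition at least 30% at 10 µM, raw YFP signal under a set limit, fluorescence ratio 0.5 to 1.5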
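Controls: no-enzyme wells low, DMSO-plus-enzyme wells high control. Test system: human recombinant His6-tagged SENP1 catalytic domain enzyme. Reagent: SFCypet-SUMO1-SFYpet FRET protein substrate, 25 nM final. Doses: one dose per compound, 10 µM, 0.5% DMSO. Detection: FRET, CFP and YFP emission. Timing: 50 min reaction at room temperature.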
GRK2 inh: inhibitors of human GRK2 displacing RNA aptamer; P25098; bead flow cytometry, FAM-aptamer displacement from GRK2; inhibition of aptamer binding, % at 10 µM; actives 0.59% (n = 330,000); AID 488847;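 active means inhibition of aptamer binding above 40%, roughly 3 SD of noise, on plates passing a quality check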;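 further: median bead fluorescence of bound FAM aptamer so fluorescent compounds give negative values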
Target sequence (P25098 whole entry, looked up): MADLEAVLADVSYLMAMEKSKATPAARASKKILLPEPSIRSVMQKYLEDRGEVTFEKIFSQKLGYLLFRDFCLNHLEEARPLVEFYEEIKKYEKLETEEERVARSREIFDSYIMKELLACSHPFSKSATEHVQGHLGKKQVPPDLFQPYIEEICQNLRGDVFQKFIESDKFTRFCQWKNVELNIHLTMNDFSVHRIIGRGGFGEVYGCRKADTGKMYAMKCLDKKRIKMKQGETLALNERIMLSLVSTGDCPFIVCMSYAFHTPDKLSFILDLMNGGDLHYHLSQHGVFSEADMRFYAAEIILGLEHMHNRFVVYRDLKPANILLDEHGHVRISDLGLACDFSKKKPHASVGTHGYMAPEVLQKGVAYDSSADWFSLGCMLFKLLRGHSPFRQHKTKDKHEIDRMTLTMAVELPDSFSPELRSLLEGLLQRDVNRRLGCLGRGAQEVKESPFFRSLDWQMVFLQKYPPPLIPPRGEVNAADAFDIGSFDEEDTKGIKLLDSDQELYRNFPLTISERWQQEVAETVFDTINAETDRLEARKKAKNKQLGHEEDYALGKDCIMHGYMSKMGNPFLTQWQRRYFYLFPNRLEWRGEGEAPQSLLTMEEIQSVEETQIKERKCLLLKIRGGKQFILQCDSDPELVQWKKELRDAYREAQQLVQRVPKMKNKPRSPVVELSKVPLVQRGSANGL
ABHD5-PLIN5 inh: inhibitors of human ABHD5-perilipin-5 interaction; actives 0.78% (n = 360,000); inhibition, % at 4 µM; AID 602281; Q00G26+Q8WTS1; Split G. princeps luciferase complementation, luminescence, 4 h;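 active means inhibition above the mean inhibition across every tested compound plus 3 SD, cut at about 22% in these data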
GRK2 CP1: confirmation of human GRK2 inhibitors displacing RNA aptamer | shares compounds with GRK2 inh | bead-bound GRK2, FAM-aptamer displacement, flow cytometry | aptamer displacement, % at 10 µM | actives 4% (n = 2,000) | AID 504451;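 active means aptamer displacement above 40%, near three times the noise of non-fluorescent compounds, on plates passing quality checks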;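 further: negative values mostly reflect intrinsic compound fluorescence rather than true enhancement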
Aptamer quench SP: counter-screen for GRK2 aptamer inhibitors: fluorescent aptamer quenchers; shares compounds with GRK2 inh; Carboxyfluorescein RNA aptamer on beads, flow cytometry quenching; stronger effect = lower value; fluorescence response (% of DMSO), % at 10 µM; 2,000 tested, under 10 active; AID 504580;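 active means compounds that quench the bead-bound fluorescent RNA probe, cutting fluorescence to under half of the solvent control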;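 further: counterscreen run without GRK2 so only probe quenching by compound is measured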
GRK2 confirm 2: human GRK2 inhibition confirmation, cherry pick 2; 360 tested, under 10 active; inhibition of aptamer binding, % at 10 µM; shares compounds with GRK2 inh; bead-bound GRK2, FAM-aptamer displacement, flow cytometry;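 active means inhibition of aptamer binding above 40%, about triple the noise seen with nonglowing compounds, on plates passing quality control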;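 further: negative values mostly come from compounds that fluoresce themselves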
FAM quench CP2: quenches fluorescent RNA aptamer, GRK2 hit artifact | fluorescence response vs DMSO, % at 10 µM | 360 tested, under 10 active | carboxyfluorescein RNA aptamer beads, flow cytometry quenching; stronger effect = lower value | shares compounds with GRK2 inh;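 active means response vs DMSO under 50%, meaning signal dropped by over half, treated as fluorescence quencher; inconclusive means no clear call, values can overlap the other calls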;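 further: labelled aptamer on streptavidin beads without GRK2 as a quench counter-screen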
Of the large screens only hits and unclear results are named; the others gave an inactive call (follow-up assays come after a bar, where shown).

COc1cc(C)c2c(c1C=O)Oc1c(c(C)c(O)c3c1C(O)OC3=O)OC2=O (centres undefined)	GRK2 inh 66 | GRK2 CP1 inactive | Aptamer quench SP inactive
Cc1ccc(S(=O)(=O)N2CCCCC2)cc1C(=O)OC1CCCCC1=O (centres undefined)	none
CSc1ncnc2c1ncn2CCCN(C)Cc1ccco1	none (no result: Beta2AR agonist, GRK2 inh)
CCC(=O)Nc1ccc(C(=O)COC(=O)Cc2ccsc2)cc1	GRK2 inh 48 | GRK2 CP1 inactive | Aptamer quench SP inactive
O=C(C1CCCCCC1)N1CC[C@@H](N2CCC(O)CC2)[C@H](O)C1	none | GRK2 CP1 inactive | Aptamer quench SP inactive
COc1ccc(C(CC(=O)N2CCOCC2)c2c(OC)cc(OC)c3c(-c4ccccc4)cc(=O)oc23)cc1 (centres undefined)	GRK2 inh 48 | GRK2 CP1 inactive | Aptamer quench SP inactive
Nc1ccc(S(=O)(=O)c2ccc(N)nc2)cc1	none (no result: Beta2AR agonist, GRK2 inh)
CSc1cccc(N=C2C(=O)Nc3ccccc32)c1	none
Cc1cnc(C(=O)OCC(=O)N(Cc2ccccc2)C(C)C)cn1	GRK2 inh 42 | GRK2 CP1 inactive | Aptamer quench SP inactive
CC1CN(C(=O)c2cccc(COc3ccccc3Cl)c2)CC(C)O1 (centres undefined)	GRK2 inh 98 | GRK2 CP1 inactive | Aptamer quench SP inactive
NC(=O)[C@@H]1CCCNc2c(I)cc([N+](=O)[O-])cc2C(=O)N[C@@H](CCC(=O)O)C(=O)N[C@@H](CO)C(=O)N1	GRK2 inh 88.0 | GRK2 CP1 inactive | Aptamer quench SP inactive
N=c1c(C(=O)NCCN2CCOCC2)cc2c(=O)n3ccccc3nc2n1Cc1ccc(F)cc1	none
Cc1ccc(S(=O)(=O)Nc2ccc(Cl)cn2)cc1C	none
O=C(c1noc2c1CSc1ccccc1-2)N1CCN(c2ccc(Cl)cc2)CC1	none
Cc1ccc(-c2nc3ccc(C)cn3c2Cc2ccsc2)cc1	none (no result: Beta2AR agonist, GRK2 inh)
NS(=O)(=O)c1ccc2nc(NC(=O)c3ccc(Br)o3)sc2c1	GRK2 inh 54 | GRK2 CP1 inactive | Aptamer quench SP inactive
O=C(Nc1ccccc1)C(=O)Nc1ccccn1	GRK2 inh 47 | GRK2 CP1 inactive | Aptamer quench SP inactive
CNc1ccc(Br)cc(C(=O)/C=C/c2ccc(OC)cc2OC)c1=O	none
N#CC(c1ccccc1O)N1N=C(c2ccccc2)CC1c1ccccc1 (centres undefined)	GRK2 inh 46 | GRK2 CP1 inactive | Aptamer quench SP 39
CCCN1CCN(C(=O)c2noc3c2COc2ccc(C)cc2-3)CC1	GRK2 inh 59 | GRK2 CP1 inactive | Aptamer quench SP inactive
N#C/C(=C\c1cc([N+](=O)[O-])c(N2CCOCC2)cc1N1CCOCC1)c1nc2ccccc2[nH]1	none
Cn1c(=O)c2c(nc(SCC(=O)NCc3ccc4c(c3)OCO4)n2Cc2ccccc2)n(C)c1=O	GRK2 inh 53 | GRK2 CP1 inactive | Aptamer quench SP inactive
COc1ccc(S(=O)(=O)N2c3ccc(F)cc3CCC2C)cc1 (centres undefined)	none
O=C(CCCN1C(=O)/C(=C\c2ccco2)SC1=S)Nc1ccc(O)cc1C(=O)O	GRK2 inh 45 | GRK2 CP1 inactive | Aptamer quench SP inactive
COc1cccc(Oc2ccc(N/C=C/C(=O)C(C)(C)C)cc2)c1	GRK2 inh 88 | GRK2 CP1 inactive | Aptamer quench SP inactive
OCCSc1nc(N2CCOCC2)nc(N2CCOCC2)n1	none | GRK2 CP1 inactive | Aptamer quench SP inactive
O=C(CSc1nnc(C2CC2)n1C1CC1)c1ccc(Br)s1	none
